Screening results as filed in PubChem BioAssay.
M4 antag: antagonists of human muscarinic M4 receptor (CHRM4) | CHO-hM4 cells, ACh EC80, Fluo-8 calcium fluorescence | inhibition, % at 3 µM | 360,000 compounds, 0.73% hits | AID 624125;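 active means inhibition above its plate's cutoff, the mean inhibition of sample wells plus 3 SD, cut at about 27% in these data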
Target sequence (P08173 whole entry, looked up): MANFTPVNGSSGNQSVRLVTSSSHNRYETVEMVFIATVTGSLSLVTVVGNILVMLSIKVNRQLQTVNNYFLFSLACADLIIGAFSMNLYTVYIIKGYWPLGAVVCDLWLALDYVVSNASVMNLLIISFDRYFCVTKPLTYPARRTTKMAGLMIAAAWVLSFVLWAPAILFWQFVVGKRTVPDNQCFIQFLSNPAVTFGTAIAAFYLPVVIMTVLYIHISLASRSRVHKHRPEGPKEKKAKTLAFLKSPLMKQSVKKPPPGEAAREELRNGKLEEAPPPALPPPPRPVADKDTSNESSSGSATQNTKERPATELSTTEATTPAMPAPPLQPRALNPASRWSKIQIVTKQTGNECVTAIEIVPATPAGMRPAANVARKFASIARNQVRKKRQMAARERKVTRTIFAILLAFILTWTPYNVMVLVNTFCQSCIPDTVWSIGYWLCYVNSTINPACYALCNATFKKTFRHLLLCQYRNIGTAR
CHRM5 PAM: positive allosteric modulators of human muscarinic M5 receptor; activation, % at 3 µM; P08912; AID 624038; 360,000 compounds, 0.3% hits; CHO-K1 hM5, Fluo-8 calcium, ACh EC20 PAM; 0% = ACh EC20, 100% = ACh EC100;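 active means activation above the run cutoff, the mean activation of all test compounds plus 3 SD, cut at about 18% in these data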
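System: CHO-K1 hM5 cells. Reagent: acetylcholine, EC20 level. Compound dosing: single dose, 3 µM nominal final test concentration. Timing: Post-acetylcholine fluorescence recording 140 s. Detection: Fluo-8 calcium fluorescence. Read-out: % activation, ACh-normalized. Benchmarks: ACh EC20 and EC100 wells. Repeats: singlicate, one well per test compound.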
M4 PAM: CHRM4 positive allosteric modulation; activation, % at 3 µM; 360,000 compounds, 0.4% hits; CHO-K1 hM4/Gqi5, Fluo-8 calcium fluorescence, ACh EC20; 0% = ACh EC20, 100% = maximal ACh;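 active means activation above its plate's cutoff, the mean activation of sample wells plus 3 SD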
CHRM5 antagonist: antagonists of human muscarinic M5 receptor (CHRM5); CHO-hM5 cells, Fluo-8 calcium fluorescence, ACh EC80; P08912; AID 624040; 360,000 compounds, 0.59% hits; inhibition, % at 3 µM;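 active means inhibition above a per-plate cutoff, the mean of that plate's test compounds plus 3 SD, cut at about 27% in these data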
CHRM5 agonist: CHRM5 agonism in calcium assay; CHO-K1 hM5 cells, Fluo-8 calcium fluorescence; 0% DMSO wells, 100% maximal acetylcholine response; 360,000 compounds, 0.19% hits; activation, % at 3 µM; P08912;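 active means activation above the run's mean over test compounds plus 3 SD, cut at about 23% in these data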;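 further: signal is peak over basal fluorescence ratio across the kinetic read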
CHRM4 agonist: agonists of human muscarinic M4 receptor (CHRM4); CHO-K1 hM4/Gqi5, Fluo-8 calcium fluorescence; vehicle 0%, full acetylcholine response 100%; activation, % at 3 µM; AID 624127; 360,000 compounds, 0.14% hits; P08173;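 active means activation above the run mean over all test wells plus 3 SD, cut at about 32% in these data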;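 further: peak over basal fluorescence ratio per well then scaled between controls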
Of the large screens only hits and unclear results are named; the others gave an inactive call; ! = not active in a repeat. Compounds with a hit are over-represented: about 1.8% of the library has one in this group of screens.

COc1cc(CNCCc2ccc(S(N)(=O)=O)cc2)ccc1OCc1ccc(Cl)cc1	none
COc1cc(/C=C/C(=O)O)ccc1O	none
O=C(NCc1ccco1)C1c2ccccc2Oc2ccccc21	M4 antag 27.1
Cc1ccc(/C=C/S(=O)(=O)Nc2ccc(C)cc2)cc1	none
O=C(CCCN1CCC(c2ccccc2)C1)c1ccc2c(c1)OCCO2 (configuration not stated)	M4 antag 27
CC(=O)c1ccc(N2C(=NC(=O)CCc3ccccc3)SC3CS(=O)(=O)CC32)cc1 (configuration not stated)	none
COc1ccc(CC(=O)Nc2cccc(-c3nnc(-c4cccc(C)c4)o3)c2)cc1OC	CHRM5 antagonist 36
CC(=O)c1ccc(OC(=O)C2CSC3(C)CCC(=O)N23)cc1 (configuration not stated)	none
CCOC(=O)c1cc(-c2cccs2)[nH]n1	none
CC(=O)Nc1ccc(NC(=O)C(C)OC(=O)c2ccc3c(c2)OCCO3)cc1 (configuration not stated)	M4 PAM 32
CCOCc1nnc(NC(=O)C2c3ccccc3Oc3ccccc32)s1	CHRM5 agonist 28
O=C(NCc1ccc(Cl)cc1)C1CCN(C(=O)c2ccc(Cl)cc2)CC1	none
CC(C)C(=O)Nc1ccc(-c2nc3ncccc3o2)cc1	CHRM5 antagonist 30
COc1ccccc1NC(=O)Cn1nnc(-c2ccccc2NS(=O)(=O)c2ccccc2)n1	CHRM5 antagonist 34
O=C(Cc1ccc(NC2=NC3CS(=O)(=O)CC3S2)cc1)NCc1ccccc1 (configuration not stated)	none
Cc1c(Cl)cccc1NC(=O)CNC(=O)c1ccc2c(c1)OCCO2	M4 PAM 21.8
O=C(/C=C/c1ccc(S(=O)(=O)N2CCOCC2)cc1)NC(CO)C(O)c1ccc([N+](=O)[O-])cc1 (configuration not stated)	none
O=C(C(=O)N1CCN(c2ccccc2)CC1)c1cccc(Br)c1	M4 antag 30.4
O=C(NCCN1CCOCC1)N1c2ccccc2Sc2ccccc21	M4 antag 38, CHRM5 antagonist 59
O=C(c1ccc2c(=O)n3c(nc2c1)CCCCC3)N1CCN(C(c2ccccc2)c2ccccc2)CC1	M4 antag 64
Cc1cc(OCCCN2CCC(C(O)(c3ccccc3)c3ccccc3)CC2)ccc1Br	M4 antag 29
COc1ccc(C(C#N)=C2C=CC(=NO)C=C2)cc1	none
CC(Oc1ccc(Br)cc1)C(=O)Nc1ccc(S(=O)(=O)N(C)C2CCN(C)CC2)cc1 (configuration not stated)	M4 antag 31.4, CHRM5 agonist 61.9, CHRM4 agonist 95.9
COc1cccc(NC(=O)CN(C)C(=O)c2c(-c3ccccc3)noc2C)c1	none
Cc1ccc2nc(SC(C)C(=O)N3CCOCC3)[nH]c2c1 (configuration not stated)	M4 PAM 31.1
C/C(=N/NC(=O)c1ccncc1)c1ccc(NC(=O)c2ccc(Cl)cc2Cl)cc1	none
O=C(/C=C/c1ccccc1)NCCc1c[nH]c2ccccc12	none
O=C(CSc1ccc(-c2ccccn2)nn1)c1ccc(F)cc1	CHRM5 PAM 28, CHRM5 antagonist 32
O=C(CCCN=C1NS(=O)(=O)c2ccccc21)OCC(=O)c1ccccc1	none
Nc1nc2ccccc2n1S(=O)(=O)c1ccc([N+](=O)[O-])cc1	none
CCCN1C(=O)CC(Sc2ncccc2C(=O)O)C1=O (configuration not stated)	none
CCC(C)Sc1cc(-c2nc3ccccn3c2NC2CCCCC2)ccc1OC (configuration not stated)	M4 antag 54.5!
c1csc(CCNc2ncnc3sc4c(c23)CCC4)c1	CHRM5 antagonist 32.3
CC(C)CCNC(=O)c1onc(CSc2ccc(F)c(F)c2)c1C(=O)NCCC(C)C	none
CCCc1nc2c(=O)[nH]c3ccccc3c2o1	CHRM5 PAM 19
Cc1ccccc1CNc1ccc(C(CC(N)=O)NC(=O)c2ccccc2)cc1[N+](=O)[O-] (configuration not stated)	none
O=c1[nH]c(C2CCN(S(=O)(=O)c3ccc(F)cc3)CC2)nc2c1nnn2Cc1ccc2c(c1)OCCO2	M4 antag 81
Cc1ccc2nc(CCc3nc4ccc(C)cc4[nH]3)[nH]c2c1	M4 PAM 13.9
O=C(CC(NC(=O)OCc1ccccc1)C(=O)O)OCc1ccccc1 (configuration not stated)	none
Cc1ccc(-n2c(SCC(=O)Nc3ccc(Cl)cc3)nc(O)cc2=O)cc1	CHRM5 antagonist 32
O=C(c1c(F)cccc1F)N1CCCc2ccccc21	none
Cc1ccc(CNCC(O)(c2ccccc2)c2ccc(Cl)cc2)cc1 (configuration not stated)	none
Cc1ccc(NN2C(=O)C=C(c3ccccc3)C2=O)cc1	M4 antag 35
O=C(/C=C/c1ccc(Cl)cc1Cl)NCCN1CCOCC1	M4 PAM 30
COc1ccccc1-n1c(SCC(=O)NC2CC2)nc2ccccc2c1=O	none
CCCCn1c(N)c(N(CC)C(=O)c2c(C)noc2C)c(=O)[nH]c1=O	none
O=C(c1ccc(Cl)cc1)N1CCN(c2ccc([N+](=O)[O-])c(NCc3cccnc3)c2)CC1	M4 PAM 26
O=[N+]([O-])c1ccc(-n2nncc2-c2ccccc2)cc1	CHRM5 PAM 19
CCC1CN(C(=O)N2CCC(C(=O)NCc3cc(OC)c(OC)c(OC)c3)CC2)c2ccccc2O1 (configuration not stated)	none
Cc1ccc(NS(=O)(=O)c2cc([N+](=O)[O-])ccc2NNC(=S)Nc2cccc(Cl)c2)c(C)c1	none
CC12CCC(=O)N1C(C(=O)Nc1cccc(F)c1)CS2 (configuration not stated)	none
CCOC(=O)N1CCN(C(=O)c2cc(OC)cc(OC)c2)CC1	none
COc1cccc(CNC(=O)CCS(=O)(=O)Cc2ccc(C)cc2)c1	none
Cc1ccc(-c2cc(C(=O)Nc3cc(C)ccc3O)no2)cc1	none
CCOC(=O)C1(CCCc2ccccc2)CCN(C2CCN(C(C)=O)CC2)CC1	CHRM5 antagonist 30
COc1cc(NC(=S)NCCN2CCOCC2)cc(OC)c1	M4 PAM 23
COc1ccc(-c2c([C@H]3[C@H]4C=CC[C@@H](C)[C@@H]4C(=O)N3Cc3ccccc3)ccc3ccccc23)cc1OC	none
CC1(c2ccc(OC(F)F)cc2)NC(=O)N(CC(=O)Nc2ccc(S(N)(=O)=O)cc2)C1=O (configuration not stated)	none
